The results in this text go back to ChEMBL document CHEMBL1641444, “Synthesis and evaluation of 6-[1-(2-[(18)F]fluoro-3-pyridyl)-5-methyl-1H-1,2,3-triazol-4-yl]quinoline for positron emission tomography imaging of the metabotropic glutamate receptor type 1 in brain” (Bioorg Med Chem, 2011).

In test [1] the target is T1, Metabotropic glutamate receptor 1 (Homo sapiens, UniProt Q13255). Description: Binding affinity to mGluR1.
Test [2] has as its target Metabotropic glutamate receptor 1 (Rattus norvegicus) (UniProt P23385). Description: Binding affinity to mGluR1 in Sprague-Dawley rat cerebellum at 0.023 nM after 30 mins by autoradiography. It counts as tissue-based. The conditions noted are these: tested as the 18F-labelled form. In outline:
(§1)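 Rat brain sections were preincubated 3 × 5 min at room temperature in 50 mM Tris–HCl, pH 7.4, with 1.2 mM MgCl2 and 2 mM CaCl2. They were then incubated 30 min at room temperature in fresh buffer with 0.023 nM [18F]ligand, alone or with MPEP at two levels. Sections were washed 3 × 5 min in cold buffer, rinsed in cold water and dried. Imaging-plate autoradiography followed; regional PSL/mm2 was taken minus 1.5 PSL/mm2 background. Means ± SD, n = 6–8 per group.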

For test [3] the target is unchanged. The test is described as follows: Binding affinity to mGluR1 in Sprague-Dawley rat thalamus at 0.023 nM after 30 mins by autoradiography. The test is classed as tissue-based. The conditions noted are these: tested as the 18F-labelled form. In outline: as §1
Test [4] shares this target. The test is described as follows: Binding affinity to mGluR1 in Sprague-Dawley rat hippocampus at 0.023 nM after 30 mins by autoradiography. The test is classed as tissue-based. To be noted: tested as the 18F-labelled form. An outline of the steps:
as §1

Test [5] has the same target. The test is described as follows: Binding affinity to mGluR1 in Sprague-Dawley rat olfactory bulb at 0.023 nM after 30 mins by autoradiography. To be noted: tested as the 18F-labelled form. In outline: as §1
For test [6] the target is unchanged. The test is described as follows: Binding affinity to mGluR1 in Sprague-Dawley rat striatum at 0.023 nM after 30 mins by autoradiography. To be noted: tested as the 18F-labelled form. In outline:
as §1

Test [7] has the same target. Description: Binding affinity to mGluR1 in Sprague-Dawley rat cerebral cortex at 0.023 nM after 30 mins by autoradiography. It counts as tissue-based. The conditions noted are these: tested as the 18F-labelled form. In outline: as §1
For test [8] the target is unchanged. The test is described as follows: Binding affinity to mGluR1 in Sprague-Dawley rat pons-medulla at 0.023 nM after 30 mins by autoradiography. To be noted: tested as the 18F-labelled form. An outline of the steps:
as §1

For test [9] the target is unchanged. Description: Binding affinity to mGluR1 in Sprague-Dawley rat whole brain assessed as reduction of total radioactivity at 0.023 nM after 30 mins by autoradiography in presence of mGluRl antagonist FPTQ. Details: scale not given: the % may be the effect or the level left.
For test [10] the target is unchanged. The test is described as follows: Binding affinity to mGluR1 in Sprague-Dawley rat whole brain at 0.023 nM after 30 mins by autoradiography in presence of mGluRl antagonist JNJ-16259685. An outline of the steps: (§2)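 Sections were incubated as for the regional assay: 0.023 nM [18F]ligand, 30 min at room temperature, in 50 mM Tris–HCl pH 7.4 with MgCl2 and CaCl2, after 3 × 5 min preincubation. Unlabeled ligand or JNJ-16259685 was co-incubated to define specific binding. Sections were washed cold and exposed to imaging plates. ROIs covered the whole brain; values are PSL/mm2 minus background. n = 6–8.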

Test [11] shares this target. Description: Binding affinity to mGluR1 in Sprague-Dawley rat whole brain at 0.023 nM after 30 mins by autoradiography in presence of mGluRl antagonist FPTQ. An outline of the steps:
as §2

The target is the same in test [12]. The test is described as follows: Binding affinity to mGluR1 in Sprague-Dawley rat cerebellum at 0.023 nM after 30 mins by autoradiography in presence of 1 uM of mGluR5 antagonist MPEP. The test is classed as tissue-based. The conditions noted are these: tested as the 18F-labelled form. In outline: as §1
Test [13] has the same target. The test is described as follows: Binding affinity to mGluR1 in Sprague-Dawley rat thalamus at 0.023 nM after 30 mins by autoradiography in presence of 1 uM of mGluR5 antagonist MPEP. The test is classed as tissue-based. To be noted: tested as the 18F-labelled form. An outline of the steps:
as §1

Test [14] shares this target. The test is described as follows: Binding affinity to mGluR1 in Sprague-Dawley rat hippocampus at 0.023 nM after 30 mins by autoradiography in presence of 1 uM of mGluR5 antagonist MPEP. The conditions noted are these: tested as the 18F-labelled form. It counts as tissue-based. An outline of the steps: as §1
For test [15] the target is unchanged. Description: Binding affinity to mGluR1 in Sprague-Dawley rat olfactory bulb at 0.023 nM after 30 mins by autoradiography in presence of 1 uM of mGluR5 antagonist MPEP. To be noted: tested as the 18F-labelled form. An outline of the steps:
as §1

For test [16] the target is unchanged. Description: Binding affinity to mGluR1 in Sprague-Dawley rat striatum at 0.023 nM after 30 mins by autoradiography in presence of 1 uM of mGluR5 antagonist MPEP. The test is classed as tissue-based. The conditions noted are these: tested as the 18F-labelled form. In outline: as §1
Test [17] shares this target. The test is described as follows: Binding affinity to mGluR1 in Sprague-Dawley rat cerebral cortex at 0.023 nM after 30 mins by autoradiography in presence of 1 uM of mGluR5 antagonist MPEP. The conditions noted are these: tested as the 18F-labelled form. The test is classed as tissue-based. In outline: as §1
The target is the same in test [18]. The test is described as follows: Binding affinity to mGluR1 in Sprague-Dawley rat pons-medulla at 0.023 nM after 30 mins by autoradiography in presence of 1 uM of mGluR5 antagonist MPEP. The conditions noted are these: tested as the 18F-labelled form. In outline:
as §1

The target is the same in test [19]. Description: Binding affinity to mGluR1 in Sprague-Dawley rat cerebellum at 0.023 nM after 30 mins by autoradiography in presence of 10 uM of mGluR5 antagonist MPEP. To be noted: tested as the 18F-labelled form. It counts as tissue-based. An outline of the steps: as §1
Test [20] has the same target. Description: Binding affinity to mGluR1 in Sprague-Dawley rat thalamus at 0.023 nM after 30 mins by autoradiography in presence of 10 uM of mGluR5 antagonist MPEP. The conditions noted are these: tested as the 18F-labelled form. An outline of the steps:
as §1

Test [21] has the same target. The test is described as follows: Binding affinity to mGluR1 in Sprague-Dawley rat hippocampus at 0.023 nM after 30 mins by autoradiography in presence of 10 uM of mGluR5 antagonist MPEP. It counts as tissue-based. The conditions noted are these: tested as the 18F-labelled form. In outline:
as §1

For test [22] the target is unchanged. Description: Binding affinity to mGluR1 in Sprague-Dawley rat olfactory bulb at 0.023 nM after 30 mins by autoradiography in presence of 10 uM of mGluR5 antagonist MPEP. To be noted: tested as the 18F-labelled form. In outline:
as §1

Test [23] has the same target. Description: Binding affinity to mGluR1 in Sprague-Dawley rat striatum at 0.023 nM after 30 mins by autoradiography in presence of 10 uM of mGluR5 antagonist MPEP. It counts as tissue-based. The conditions noted are these: tested as the 18F-labelled form. An outline of the steps:
as §1

The target is the same in test [24]. The test is described as follows: Binding affinity to mGluR1 in Sprague-Dawley rat cerebral cortex at 0.023 nM after 30 mins by autoradiography in presence of 10 uM of mGluR5 antagonist MPEP. The test is classed as tissue-based. To be noted: tested as the 18F-labelled form. An outline of the steps:
as §1

For test [25] the target is unchanged. The test is described as follows: Binding affinity to mGluR1 in Sprague-Dawley rat pons-medulla at 0.023 nM after 30 mins by autoradiography in presence of 10 uM of mGluR5 antagonist MPEP. To be noted: tested as the 18F-labelled form. In outline:
as §1

Test [26] has the same target. Description: Binding affinity to mGluR1 in Sprague-Dawley rat brain assessed as decrease of total binding at 0.023 nM after 30 mins by autoradiography in presence of 10 uM of mGluR5 antagonist MPEP. It counts as tissue-based. Details: scale not given: the % may be the effect or the level left. An outline of the steps: as §1
The target of test [27] is T1, Metabotropic glutamate receptor 1. The test is described as follows: Binding affinity to human mGluR1.
In test [28] the target is Metabotropic glutamate receptor 1 (Mus musculus, UniProt P97772). Description: Binding affinity to mouse mGluR1.
Metabotropic glutamate receptor 1 (Mus musculus, UniProt P97772), sequence (P97772 whole entry): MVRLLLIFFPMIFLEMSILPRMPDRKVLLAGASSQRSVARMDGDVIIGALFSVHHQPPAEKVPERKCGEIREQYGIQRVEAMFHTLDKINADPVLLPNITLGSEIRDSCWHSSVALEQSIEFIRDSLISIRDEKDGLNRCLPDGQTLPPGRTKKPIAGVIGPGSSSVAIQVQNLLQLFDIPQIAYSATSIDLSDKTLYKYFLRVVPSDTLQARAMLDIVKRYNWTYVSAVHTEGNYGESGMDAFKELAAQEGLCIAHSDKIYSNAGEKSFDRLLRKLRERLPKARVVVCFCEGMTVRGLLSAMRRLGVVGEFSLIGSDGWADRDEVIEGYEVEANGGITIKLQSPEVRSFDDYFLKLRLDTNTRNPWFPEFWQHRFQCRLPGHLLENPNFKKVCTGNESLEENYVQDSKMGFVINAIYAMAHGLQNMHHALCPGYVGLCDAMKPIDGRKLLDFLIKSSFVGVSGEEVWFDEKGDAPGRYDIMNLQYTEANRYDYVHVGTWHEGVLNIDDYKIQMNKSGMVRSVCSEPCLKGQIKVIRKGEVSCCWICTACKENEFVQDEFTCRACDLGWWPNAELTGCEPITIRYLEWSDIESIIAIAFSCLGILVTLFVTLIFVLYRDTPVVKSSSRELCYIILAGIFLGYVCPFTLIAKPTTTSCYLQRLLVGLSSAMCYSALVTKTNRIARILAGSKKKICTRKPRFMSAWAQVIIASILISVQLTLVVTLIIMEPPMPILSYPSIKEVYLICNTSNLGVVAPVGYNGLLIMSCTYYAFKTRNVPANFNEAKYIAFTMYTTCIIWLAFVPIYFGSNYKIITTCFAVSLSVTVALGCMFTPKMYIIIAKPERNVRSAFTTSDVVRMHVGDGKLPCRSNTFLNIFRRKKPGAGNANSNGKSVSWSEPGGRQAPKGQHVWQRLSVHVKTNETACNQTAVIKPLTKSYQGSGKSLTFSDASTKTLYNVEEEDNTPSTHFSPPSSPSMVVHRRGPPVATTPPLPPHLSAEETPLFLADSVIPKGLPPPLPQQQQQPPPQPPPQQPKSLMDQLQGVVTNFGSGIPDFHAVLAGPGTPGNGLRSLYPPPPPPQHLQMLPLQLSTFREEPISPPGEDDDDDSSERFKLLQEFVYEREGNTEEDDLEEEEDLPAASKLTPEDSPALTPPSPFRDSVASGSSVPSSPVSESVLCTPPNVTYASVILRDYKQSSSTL

Structures are written as SMILES.

Metabotropic glutamate receptor 1 (Rattus norvegicus), sequence (P23385 19-1199 limits assumed): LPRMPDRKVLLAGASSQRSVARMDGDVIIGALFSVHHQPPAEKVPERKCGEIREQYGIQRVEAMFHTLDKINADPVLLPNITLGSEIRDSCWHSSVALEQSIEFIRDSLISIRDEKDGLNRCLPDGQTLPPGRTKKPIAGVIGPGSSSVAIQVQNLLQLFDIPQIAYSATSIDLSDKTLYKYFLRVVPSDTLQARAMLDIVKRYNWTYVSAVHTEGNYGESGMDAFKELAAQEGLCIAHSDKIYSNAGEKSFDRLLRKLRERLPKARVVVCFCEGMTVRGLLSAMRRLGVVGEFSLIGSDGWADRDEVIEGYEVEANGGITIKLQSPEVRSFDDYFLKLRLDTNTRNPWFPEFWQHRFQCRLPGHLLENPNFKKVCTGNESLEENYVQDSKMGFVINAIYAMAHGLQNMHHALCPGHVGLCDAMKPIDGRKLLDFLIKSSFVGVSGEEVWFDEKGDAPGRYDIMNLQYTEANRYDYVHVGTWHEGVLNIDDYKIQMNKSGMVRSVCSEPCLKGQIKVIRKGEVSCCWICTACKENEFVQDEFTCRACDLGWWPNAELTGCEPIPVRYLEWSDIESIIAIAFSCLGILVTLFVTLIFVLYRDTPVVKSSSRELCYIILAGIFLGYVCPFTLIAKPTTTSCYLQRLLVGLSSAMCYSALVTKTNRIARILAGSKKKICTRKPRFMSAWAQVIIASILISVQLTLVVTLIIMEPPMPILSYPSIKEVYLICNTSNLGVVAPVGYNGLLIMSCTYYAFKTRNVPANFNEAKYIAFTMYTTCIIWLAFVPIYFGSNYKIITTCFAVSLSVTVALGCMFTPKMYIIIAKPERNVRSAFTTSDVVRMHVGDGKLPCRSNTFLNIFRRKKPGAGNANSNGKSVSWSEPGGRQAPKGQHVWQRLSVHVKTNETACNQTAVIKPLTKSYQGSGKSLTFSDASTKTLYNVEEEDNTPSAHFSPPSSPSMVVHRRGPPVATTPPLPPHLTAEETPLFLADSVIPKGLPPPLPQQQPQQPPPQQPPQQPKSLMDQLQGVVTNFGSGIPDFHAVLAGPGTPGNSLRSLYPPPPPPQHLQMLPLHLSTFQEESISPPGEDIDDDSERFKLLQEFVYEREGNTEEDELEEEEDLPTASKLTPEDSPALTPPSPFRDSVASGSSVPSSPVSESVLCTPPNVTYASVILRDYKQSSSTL
T1 sequence (Q13255 whole entry): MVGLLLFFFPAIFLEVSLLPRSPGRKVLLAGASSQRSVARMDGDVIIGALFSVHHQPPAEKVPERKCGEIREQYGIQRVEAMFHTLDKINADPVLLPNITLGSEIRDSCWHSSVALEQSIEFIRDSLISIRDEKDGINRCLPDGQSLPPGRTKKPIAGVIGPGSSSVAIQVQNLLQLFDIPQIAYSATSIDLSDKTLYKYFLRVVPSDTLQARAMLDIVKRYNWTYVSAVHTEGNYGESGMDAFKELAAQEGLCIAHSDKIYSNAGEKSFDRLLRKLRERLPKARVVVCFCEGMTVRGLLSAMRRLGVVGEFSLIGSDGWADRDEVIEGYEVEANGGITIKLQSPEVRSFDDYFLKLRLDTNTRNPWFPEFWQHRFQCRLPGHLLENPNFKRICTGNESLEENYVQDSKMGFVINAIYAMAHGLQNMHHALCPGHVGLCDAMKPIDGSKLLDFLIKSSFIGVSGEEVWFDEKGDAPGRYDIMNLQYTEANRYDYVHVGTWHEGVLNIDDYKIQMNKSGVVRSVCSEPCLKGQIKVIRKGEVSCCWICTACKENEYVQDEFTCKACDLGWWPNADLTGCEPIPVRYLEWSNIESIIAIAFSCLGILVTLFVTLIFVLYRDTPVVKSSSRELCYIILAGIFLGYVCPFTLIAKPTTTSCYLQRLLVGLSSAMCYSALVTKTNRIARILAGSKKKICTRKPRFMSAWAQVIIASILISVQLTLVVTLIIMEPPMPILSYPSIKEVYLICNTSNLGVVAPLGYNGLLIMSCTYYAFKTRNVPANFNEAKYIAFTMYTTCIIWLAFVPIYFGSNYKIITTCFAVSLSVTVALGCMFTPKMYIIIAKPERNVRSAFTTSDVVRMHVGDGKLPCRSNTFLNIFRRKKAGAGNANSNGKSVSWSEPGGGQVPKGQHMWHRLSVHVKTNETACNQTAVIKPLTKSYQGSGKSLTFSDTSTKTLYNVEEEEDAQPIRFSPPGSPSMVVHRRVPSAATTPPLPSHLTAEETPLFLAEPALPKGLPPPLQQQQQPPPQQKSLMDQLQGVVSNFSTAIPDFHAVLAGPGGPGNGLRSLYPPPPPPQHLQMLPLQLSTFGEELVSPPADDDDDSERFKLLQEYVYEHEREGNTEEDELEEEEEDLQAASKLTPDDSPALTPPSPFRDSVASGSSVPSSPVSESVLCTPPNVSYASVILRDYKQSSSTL

A word on the Ki: it is a measure of affinity in units of concentration, obtained from inhibition or displacement. The compound `COCCN([11CH3])Cc1ccc2nc3sc(C(=O)N(C)C4CCCCC4)cn3c2c1` gave a Ki in test [1] of 4.8 nM.

In turn, `CCc1cc2cc(C(=O)[C@H]3CC[C@@H](OC)CC3)ccc2nc1[11CH3]` returned an inhibitory constant (Ki) in [1] of 0.87 nM.

Take `CO[C@H]1CC[C@@H](C(=O)c2ccc3nc4c(cc3c2)CCCO4)CC1`: affinity in [1] was put at a Ki of 0.34 nM.

In test [1], `CCCN1Cc2cc(-c3nnn(-c4cccnc4[18F])c3C)ccc2C1=O` displayed a Ki of 0.4 nM.

One may read the IC50 as the concentration at which inhibition is half-maximal. As to `Cc1c(-c2ccc3ncccc3c2)nnn1-c1cccnc1F`, the Activity in test [2] amounted to 409 PSL/mm2; in test [3] it was 189 PSL/mm2; in [4] it was 112 PSL/mm2; in [5], 88.7 PSL/mm2; in [6], 70.7 PSL/mm2; in test [7] it was 28.2 PSL/mm2. Further, the Activity in test [8] was 17.5 PSL/mm2; in test [9] it was less than 3%; in test [10] it was 0.5 PSL/mm2; in test [11], 0.6 PSL/mm2; in test [12], 398 PSL/mm2; in test [13], 169 PSL/mm2. Moreover, the Activity was found to be 97.4 PSL/mm2 in test [14]; 76 PSL/mm2 in [15]; 61.7 PSL/mm2 in test [16]; 23.6 PSL/mm2 in [17]; 15.2 PSL/mm2 in [18]; 285 PSL/mm2 in test [19]. Besides, the Activity in test [20] was 116 PSL/mm2; in test [21], 69.4 PSL/mm2; in [22] it was 49 PSL/mm2; in test [23] it was 40.1 PSL/mm2; in [24], 15.7 PSL/mm2; in test [25], 9.5 PSL/mm2. In test [26], the Activity is 30%. The half-maximal inhibitory concentration (IC50) in test [27] was 3.6 nM; in test [28], 1.4 nM.
